Results from ChEMBL document CHEMBL1146380, “Synthesis, antimicrobial activity, and QSAR studies of furan-3-carboxamides” (2007).
≈ marks a conversion by molar mass, not a printed value. Calls of active or inactive are those of the source. The rule behind the calls is not given here.

Key:
Candida albicans = assay: Antimicrobial activity against Candida albicans ATCC 44373 by broth microdilution method; format: functional
Procedure, shortened: (§1)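 Yeasts grown on potato dextrose agar. Inoculum was standardized by McFarland turbidity as for bacteria, into RPMI 1640 broth (M27-A2). DMSO-dissolved compound was tested in twofold dilutions from 320 to 1.25 at 35 °C for 24 h, in duplicate. MIC was the lowest concentration completely inhibiting visible growth. Fungicidal concentration was read by subculturing 20 µL from clear wells on Sabouraud dextrose agar at 35 °C.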

Candida dubliniensis = assay: Antimicrobial activity against Candida dubliniensis CBS 7987 by broth microdilution method; format: functional; procedure, shortened: as §1
Nakaseomyces glabratus = assay: Antimicrobial activity against Candida glabrata […] by broth microdilution method; format: functional; procedure, shortened: as §1
[1] = test system: Cryptococcus deneoformans; assay: Antimicrobial activity against Cryptococcus neoformans var.neoformans serotype D ATCC 28952 by broth microdilution method; format: functional
Procedure, shortened: (§2)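 Organism grown on potato dextrose agar, with turbidity-standardized inoculum in RPMI 1640 broth (M27-A2). DMSO-dissolved compound was tested in twofold dilutions from 320 to 1.25 at 35 °C, incubated up to 72 h, in duplicate. MIC was the lowest concentration with no visible growth. Cidal concentration was read by subculturing 20 µL from clear wells on Sabouraud dextrose agar, incubated for the same period.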

Saccharomyces cerevisiae = assay: Antimicrobial activity against Saccharomyces cerevisiae ATCC 2601 by broth microdilution method; format: functional; procedure, shortened: as §2
Staphylococcus aureus = assay: Antimicrobial activity against Staphylococcus aureus ATCC 25923 by broth microdilution method; format: functional; conditions: for MBC: read-out: MFC
Procedure, shortened: (§3)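 Bacteria grown overnight on Mueller–Hinton agar. Colonies were suspended in saline to McFarland turbidity (about 10^8 cfu/mL), diluted 1:100 in saline, then 1:20 in Mueller–Hinton broth, giving 5 · 10^4 cfu/mL per well. DMSO-dissolved compound was tested in twofold dilutions from 320 to 1.25 at 35 °C for 24 h. MIC was the lowest concentration with no visible turbidity (M7-A4). Bactericidal concentration was read by subculturing clear wells on Mueller–Hinton agar.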

Klebsiella pneumoniae = assay: Antimicrobial activity against Klebsiella pneumoniae ATCC 1003 by broth microdilution method; format: functional; conditions: for MBC: read-out: MFC; procedure, shortened: as §3
Escherichia coli = assay: Antimicrobial activity against Escherichia coli ATCC 25922 by broth microdilution method; format: functional; procedure, shortened: as §3
[2] = (§4) Antimicrobial activity against Salmonella setubal ATCC 19196 by broth microdilution method; format: functional, Salmonella enterica subsp. enterica serovar Setubal; conditions: Salmonella enterica; procedure, shortened: as §3
[3] = test system: Salmonella enterica subsp. enterica serovar Setubal; assay: as §4; format: functional; procedure, shortened: as §3
Prototheca zopfii = assay: Antimicrobial activity against Prototheca zopfii by broth microdilution method; format: functional; procedure, shortened: as §2
Pseudomonas aeruginosa = assay: Antimicrobial activity against Pseudomonas aeruginosa ATCC 27853 by broth microdilution method; format: functional; procedure, shortened: as §3
Rhizopus arrhizus = assay: Antimicrobial activity against Rhizopus oryzae isolate by broth microdilution method; format: functional
Sporothrix schenckii = assay: Antimicrobial activity against Sporothrix schenckii ATCC 1146 by broth microdilution method; format: functional
Fusarium solani = assay: Antimicrobial activity against Fusarium solani isolate by broth microdilution method; format: functional
Aspergillus fumigatus = assay: Antimicrobial activity against Aspergillus fumigatus isolate by broth microdilution method; format: functional
Aspergillus flavus = assay: Antimicrobial activity against Aspergillus flavus isolate by broth microdilution method; format: functional
Aspergillus niger = assay: Antimicrobial activity against Aspergillus niger isolate by broth microdilution method; format: functional
Aspergillus terreus = assay: Antimicrobial activity against Aspergillus terreus isolate by broth microdilution method; format: functional
Scedosporium boydii = assay: Antimicrobial activity against Pseudallescheria boydii isolate by broth microdilution method; format: functional

SMILES | MFC (Candida albicans) [µg/mL] | MIC (Candida albicans) [µg/mL] | MFC (Candida dubliniensis) [µg/mL] | MIC (Candida dubliniensis) [µg/mL] | MIC (Nakaseomyces glabratus) [µg/mL] | MFC [1] [µg/mL] | MIC [1] [µg/mL] | MIC (Staphylococcus aureus) [µg/mL] | MIC (Klebsiella pneumoniae) [µg/mL] | Activity (Escherichia coli) | MIC (Escherichia coli) [µg/mL] | MIC [2] [µg/mL] | Activity [3] | MFC (Prototheca zopfii) [µg/mL] | MIC (Prototheca zopfii) [µg/mL] | MIC (Pseudomonas aeruginosa) [µg/mL] | MIC (Rhizopus arrhizus) [µg/mL] | MIC (Sporothrix schenckii) [µg/mL] | MIC (Fusarium solani) | MIC (Aspergillus niger) [µg/mL] | other results
O=C(NNc1c(F)c(F)c(F)c(F)c1F)c1ccoc1 | 320 (≈ 1100 µM) | 320 (≈ 1100 µM) | 320 (≈ 1100 µM) | 160 (≈ 548 µM) | 320 (≈ 1100 µM) | 320 (≈ 1100 µM) | 320 (≈ 1100 µM) | 320 (≈ 1100 µM) | 320 (≈ 1100 µM) | inactive | 320 (≈ 1100 µM) | 320 (≈ 1100 µM) | inactive | 320 (≈ 1100 µM) | 80 (≈ 274 µM) | 320 (≈ 1100 µM) | 320 (≈ 1100 µM) | 320 (≈ 1100 µM) | 80 µg/mL (≈ 274 µM) | 320 (≈ 1100 µM) | Activity (Nakaseomyces glabratus): inactive; Activity (Saccharomyces cerevisiae): inactive; Activity (Staphylococcus aureus): inactive; Activity (Klebsiella pneumoniae): inactive; Activity (Pseudomonas aeruginosa): inactive; MFC (Rhizopus arrhizus): 320 µg/mL (≈ 1100 µM); MFC (Sporothrix schenckii): 320 µg/mL (≈ 1100 µM); MFC (Fusarium solani): 80 µg/mL (≈ 274 µM); Activity (Aspergillus fumigatus): inactive; Activity (Aspergillus flavus): inactive; MFC (Aspergillus niger): 320 µg/mL (≈ 1100 µM); MFC (Aspergillus terreus): 320 µg/mL (≈ 1100 µM); MIC (Aspergillus terreus): 320 µg/mL (≈ 1100 µM); Activity (Scedosporium boydii): inactive
O=C(NNc1ccccc1)c1ccoc1 | 320 (≈ 1580 µM) | 320 (≈ 1580 µM) | 320 (≈ 1580 µM) | 320 (≈ 1580 µM) | 320 (≈ 1580 µM) | 160 (≈ 791 µM) | 160 (≈ 791 µM) | 320 (≈ 1580 µM) | 320 (≈ 1580 µM) | inactive | 320 (≈ 1580 µM) | 320 (≈ 1580 µM) | inactive | 320 (≈ 1580 µM) | 160 (≈ 791 µM) | 320 (≈ 1580 µM) | 320 (≈ 1580 µM) | 10 (≈ 49.5 µM) | 2.5 µg/mL (≈ 12.4 µM) | 20 (≈ 98.9 µM) | Activity (Nakaseomyces glabratus): inactive; MFC (Saccharomyces cerevisiae): 320 µg/mL (≈ 1580 µM); MIC (Saccharomyces cerevisiae): 320 µg/mL (≈ 1580 µM); Activity (Staphylococcus aureus): inactive; Activity (Klebsiella pneumoniae): inactive; Activity (Pseudomonas aeruginosa): inactive; MFC (Rhizopus arrhizus): 320 µg/mL (≈ 1580 µM); MFC (Sporothrix schenckii): 320 µg/mL (≈ 1580 µM); MFC (Fusarium solani): 2.5 µg/mL (≈ 12.4 µM); MFC (Aspergillus fumigatus): 20 µg/mL (≈ 98.9 µM); MIC (Aspergillus fumigatus): 20 µg/mL (≈ 98.9 µM); MFC (Aspergillus flavus): 20 µg/mL (≈ 98.9 µM); MIC (Aspergillus flavus): 10 µg/mL (≈ 49.5 µM); MFC (Aspergillus niger): 40 µg/mL (≈ 198 µM); MFC (Aspergillus terreus): 40 µg/mL (≈ 198 µM); MIC (Aspergillus terreus): 40 µg/mL (≈ 198 µM); MFC (Scedosporium boydii): 320 µg/mL (≈ 1580 µM); MIC (Scedosporium boydii): 10 µg/mL (≈ 49.5 µM)
O=C(Nc1nc[nH]n1)c1ccoc1 | 80 (≈ 449 µM) | 80 (≈ 449 µM) | 80 (≈ 449 µM) | 40 (≈ 225 µM) | 80 (≈ 449 µM) | 80 (≈ 449 µM) | 20 (≈ 112 µM) | 160 (≈ 898 µM) | 320 (≈ 1800 µM) | inactive | 320 (≈ 1800 µM) | 320 (≈ 1800 µM) | inactive | 160 (≈ 898 µM) | 160 (≈ 898 µM) | 160 (≈ 898 µM) | 320 (≈ 1800 µM) | 160 (≈ 898 µM) | 320 µg/mL (≈ 1800 µM) | 320 (≈ 1800 µM) | MFC (Nakaseomyces glabratus): 80 µg/mL (≈ 449 µM); MFC (Saccharomyces cerevisiae): 320 µg/mL (≈ 1800 µM); MIC (Saccharomyces cerevisiae): 160 µg/mL (≈ 898 µM); MBC (Staphylococcus aureus): 160 µg/mL (≈ 898 µM); MBC (Klebsiella pneumoniae): 320 µg/mL (≈ 1800 µM); MBC (Pseudomonas aeruginosa): 320 µg/mL (≈ 1800 µM); Activity (Rhizopus arrhizus): inactive; MFC (Sporothrix schenckii): 320 µg/mL (≈ 1800 µM); Activity (Fusarium solani): inactive; Activity (Aspergillus fumigatus): inactive; MIC (Aspergillus fumigatus): 320 µg/mL (≈ 1800 µM); Activity (Aspergillus flavus): inactive; Activity (Aspergillus terreus): inactive; MFC (Scedosporium boydii): 320 µg/mL (≈ 1800 µM); MIC (Scedosporium boydii): 320 µg/mL (≈ 1800 µM)
O=C(NCCCO)c1ccoc1 | 160 (≈ 946 µM) | 80 (≈ 473 µM) | 160 (≈ 946 µM) | 160 (≈ 946 µM) | 160 (≈ 946 µM) | 80 (≈ 473 µM) | 40 (≈ 236 µM) | 160 (≈ 946 µM) | 320 (≈ 1890 µM) | inactive | – | – | inactive | 160 (≈ 946 µM) | 160 (≈ 946 µM) | 160 (≈ 946 µM) | 320 (≈ 1890 µM) | 320 (≈ 1890 µM) | 320 µg/mL (≈ 1890 µM) | 320 (≈ 1890 µM) | MFC (Nakaseomyces glabratus): 160 µg/mL (≈ 946 µM); Activity (Saccharomyces cerevisiae): inactive; MIC (Saccharomyces cerevisiae): 320 µg/mL (≈ 1890 µM); MBC (Staphylococcus aureus): 320 µg/mL (≈ 1890 µM); Activity (Klebsiella pneumoniae): inactive; MBC (Pseudomonas aeruginosa): 160 µg/mL (≈ 946 µM); MFC (Rhizopus arrhizus): 320 µg/mL (≈ 1890 µM); MFC (Sporothrix schenckii): 320 µg/mL (≈ 1890 µM); MFC (Fusarium solani): 320 µg/mL (≈ 1890 µM); Activity (Aspergillus fumigatus): inactive; MIC (Aspergillus fumigatus): 320 µg/mL (≈ 1890 µM); Activity (Aspergillus flavus): inactive; Activity (Aspergillus niger): inactive; MFC (Aspergillus terreus): 320 µg/mL (≈ 1890 µM); MIC (Aspergillus terreus): 320 µg/mL (≈ 1890 µM); MFC (Scedosporium boydii): 320 µg/mL (≈ 1890 µM); MIC (Scedosporium boydii): 320 µg/mL (≈ 1890 µM)
CN(C)c1ccc(CNC(=O)c2ccoc2)cc1 | 160 (≈ 655 µM) | 80 (≈ 327 µM) | 160 (≈ 655 µM) | 80 (≈ 327 µM) | 80 (≈ 327 µM) | 320 (≈ 1310 µM) | 160 (≈ 655 µM) | 80 (≈ 327 µM) | 160 (≈ 655 µM) | inactive | 160 (≈ 655 µM) | 320 (≈ 1310 µM) | – | – | 320 (≈ 1310 µM) | 160 (≈ 655 µM) | 320 (≈ 1310 µM) | 320 (≈ 1310 µM) | inactive | 320 (≈ 1310 µM) | MFC (Nakaseomyces glabratus): 160 µg/mL (≈ 655 µM); Activity (Saccharomyces cerevisiae): inactive; MIC (Saccharomyces cerevisiae): 160 µg/mL (≈ 655 µM); MBC (Staphylococcus aureus): 80 µg/mL (≈ 327 µM); MBC (Klebsiella pneumoniae): 160 µg/mL (≈ 655 µM); MBC [2]: 320 µg/mL (≈ 1310 µM); Activity (Prototheca zopfii): inactive; MBC (Pseudomonas aeruginosa): 160 µg/mL (≈ 655 µM); Activity (Rhizopus arrhizus): inactive; Activity (Sporothrix schenckii): inactive; Activity (Aspergillus fumigatus): inactive; MIC (Aspergillus fumigatus): 320 µg/mL (≈ 1310 µM); Activity (Aspergillus flavus): inactive; MIC (Aspergillus flavus): 320 µg/mL (≈ 1310 µM); Activity (Aspergillus niger): inactive; Activity (Aspergillus terreus): inactive; MFC (Scedosporium boydii): 320 µg/mL (≈ 1310 µM); MIC (Scedosporium boydii): 40 µg/mL (≈ 164 µM)
